# Assays:
# [1] = molecular target: T1, Prostaglandin E2 receptor EP4 subtype (Homo sapiens, UniProt P35408); assay: Displacement of [3H]PGE2 from human prostanoid EP4 receptor expressed in HEK293-EBNA cells after 60 mins by scintillation counting; assay type: cell-based
# Homo sapiens [2] = species on record: Homo sapiens; assay: Selectivity ratio of Ki for human prostanoid TP receptor to Ki for human prostanoid EP4
# [3] = molecular target: T1, Prostaglandin E2 receptor EP4 subtype; assay: Agonist activity at human prostanoid EP4 receptor expressed in HEK293 cells assessed as cAMP accumulation by scintillation proximity assay
# [4] = Half life in rat at 20 mg/kg, po and 5 mg/kg, iv; assay type: ADME, organism-based; settings: in vivo
# In short: (§1)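 Rat pharmacokinetics with potassium salts, given 20 mg/kg orally in 0.5% methocel and 5 mg/kg intravenously in 60% PEG 200. Half-life, oral bioavailability and clearance derived from these dosings.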
# Homo sapiens [5] = species on record: Homo sapiens; assay: Selectivity ratio of Ki for human prostanoid EP2 receptor to Ki for human prostanoid EP4
# [6] = Bioavailability in rat at 20 mg/kg, po and 5 mg/kg, iv; assay type: ADME, organism-based; settings: in vivo; in short: as §1
# [7] = Clearance in rat at 20 mg/kg, po and 5 mg/kg, iv; assay type: ADME, organism-based; settings: in vivo; in short: as §1
# Homo sapiens [8] = species on record: Homo sapiens; assay: Selectivity ratio of Ki for human prostanoid DP receptor to Ki for human prostanoid EP4
# Homo sapiens [9] = species on record: Homo sapiens; assay: Selectivity ratio of Ki for human prostanoid EP1 receptor to Ki for human prostanoid EP4
# Homo sapiens [10] = species on record: Homo sapiens; assay: Selectivity ratio of Ki for human prostanoid IP receptor to Ki for human prostanoid EP4
# [11] = molecular target: T1, Prostaglandin E2 receptor EP4 subtype; assay: Antagonist activity at human prostanoid EP4 receptor expressed in HEK293 cells assessed as inhibition of PGE2-induced cAMP accumulation by scintillation proximity assay; assay type: functional, cell-based
# In short: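 HEK293 cells expressing EP4 receptors. Antagonism is read as inhibition of PGE2-evoked rise in intracellular cAMP, reported as IC50. Agonism is read as cAMP elevation in the same cells without PGE2, reported as EC50.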
# Homo sapiens [12] = species on record: Homo sapiens; assay: Selectivity ratio of Ki for human prostanoid FP receptor to Ki for human prostanoid EP4
# Homo sapiens [13] = species on record: Homo sapiens; assay: Selectivity ratio of Ki for human prostanoid EP3 receptor to Ki for human prostanoid EP4
# T1 sequence (P35408 whole entry): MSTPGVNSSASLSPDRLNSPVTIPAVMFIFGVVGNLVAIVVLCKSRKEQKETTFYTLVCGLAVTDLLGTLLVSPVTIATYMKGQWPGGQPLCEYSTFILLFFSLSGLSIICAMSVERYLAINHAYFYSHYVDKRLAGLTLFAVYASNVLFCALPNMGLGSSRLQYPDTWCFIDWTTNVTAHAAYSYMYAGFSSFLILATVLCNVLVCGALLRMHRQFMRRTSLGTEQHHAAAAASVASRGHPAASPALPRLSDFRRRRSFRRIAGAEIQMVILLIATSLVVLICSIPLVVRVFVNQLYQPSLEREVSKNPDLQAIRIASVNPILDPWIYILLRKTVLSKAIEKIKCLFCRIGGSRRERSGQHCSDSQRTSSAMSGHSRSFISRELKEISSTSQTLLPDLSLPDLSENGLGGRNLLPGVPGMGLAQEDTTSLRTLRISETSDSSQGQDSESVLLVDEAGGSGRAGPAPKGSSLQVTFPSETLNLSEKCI
SMILES,Ki [1] [nM],Ratio Ki (Homo sapiens [2]),EC50 [3] [nM],half-life [4] [h],Ratio Ki (Homo sapiens [5]),bioavailability [6] [%],clearance [7] [mL/min/kg],Ratio Ki (Homo sapiens [8]),Ratio Ki (Homo sapiens [9]),Ratio Ki (Homo sapiens [10]),IC50 [11] [nM],Ratio Ki (Homo sapiens [12]),Ratio Ki (Homo sapiens [13])
C[C@H](NC(=O)c1cccc2c1N(Cc1cccc(Cl)c1)CC2)c1ccc(C(=O)O)cc1,0.44,> 1000,0.82,4.4,595,65,26,> 1000,> 1000,> 1000,> 10000,> 1000,> 1000
C[C@H](NC(=O)c1cc(C(F)(F)F)cc2c1N(Cc1ccc(C(F)(F)F)cc1)CC2)c1ccc(C(=O)O)cc1,0.66,> 1000,–,–,153,–,–,504,> 1000,> 1000,3,> 1000,> 1000
C[C@H](NC(=O)c1cccc2c1N(Cc1ccc(F)cc1)CC2)c1ccc(C(=O)O)cc1,1.8,> 1000,–,–,488,–,–,907,> 1000,> 1000,6.2,> 1000,> 1000
C[C@H](NC(=O)c1cccc2c1N(Cc1ccc(Cl)c(Cl)c1)CC2)c1ccc(C(=O)O)cc1,0.34,> 1000,–,4.8,338,73,12,241,> 1000,> 1000,1.1,> 1000,> 1000
C[C@H](NC(=O)c1cccc2c1N(Cc1ccc(C(=O)O)cc1)CC2)c1ccc(C(=O)O)cc1,54,> 1000,–,–,> 179,–,–,> 73,> 1000,> 1000,–,> 1000,> 1000
C[C@H](NC(=O)c1cccc2c1N(Cc1cccc(C(N)=O)c1)CC2)c1ccc(C(=O)O)cc1,30,> 1000,–,–,582,–,–,461,> 1000,> 1000,72,> 1000,> 1000
C[C@H](NC(=O)c1cccc2c1N(Cc1cccc(C(F)(F)F)c1)CC2)c1ccc(C(=O)O)cc1,0.4,> 1000,0.2,–,> 1000,–,–,> 1000,> 1000,> 1000,> 10000,> 1000,> 1000
C[C@H](NC(=O)c1cccc2c1N(Cc1ccc(OC(F)(F)F)cc1)CC2)c1ccc(C(=O)O)cc1,1.5,> 1000,–,–,687,–,–,880,> 1000,> 1000,2.8,> 1000,> 1000
C[C@H](NC(=O)c1cccc2c1N(Cc1ccc(C(C)(C)C)cc1)CC2)c1ccc(C(=O)O)cc1,14,> 1000,–,–,> 692,–,–,> 281,> 1000,> 1000,114,> 1000,> 1000
C[C@H](NC(=O)c1cccc2c1N(Cc1ccc(C#N)cc1)CC2)c1ccc(C(=O)O)cc1,3.1,> 1000,–,–,603,–,–,916,> 1000,> 1000,7.3,> 1000,> 1000
C[C@H](NC(=O)c1cccc2ccn(Cc3cccc(Cl)c3)c12)c1ccc(C(=O)O)cc1,–,> 1000,–,–,> 1000,–,–,16,> 1000,> 1000,6,> 1000,> 1000
C[C@H](NC(=O)c1cccc2c1N(Cc1ccc(C(N)=O)cc1)CC2)c1ccc(C(=O)O)cc1,30,> 1000,–,–,> 1000,–,–,> 1000,> 1000,> 1000,73,> 1000,> 1000
C[C@H](NC(=O)c1cccc2c1N(Cc1ccc(Cl)cc1Br)CC2)c1ccc(C(=O)O)cc1,2.3,> 1000,–,–,> 1000,–,–,114,> 1000,> 1000,8.3,> 1000,> 1000
Cc1ccc(CN2CCc3cccc(C(=O)N[C@@H](C)c4ccc(C(=O)O)cc4)c32)cc1,0.78,> 1000,–,–,> 1000,–,–,> 1000,> 1000,> 1000,5.8,> 1000,> 1000
C[C@H](NC(=O)c1cccc2c1N(Cc1cccc(C#N)c1)CC2)c1ccc(C(=O)O)cc1,7.5,> 1000,–,–,582,–,–,> 1000,> 1000,> 1000,212,> 1000,> 1000
C[C@H](NC(=O)c1cccc2c1N(Cc1ccc(C(F)(F)F)cc1Br)CC2)c1ccc(C(=O)O)cc1,6.7,> 1000,–,–,795,–,–,88,> 1000,> 1000,4.7,> 1000,> 1000
C[C@H](NC(=O)c1cccc2c1N(Cc1cc(Br)cc(Br)c1)CC2)c1ccc(C(=O)O)cc1,0.33,> 1000,0.36,–,151,–,–,209,> 1000,> 1000,> 10000,> 1000,> 1000
C[C@H](NC(=O)c1cc(Cl)cc2c1N(Cc1ccc(C(F)(F)F)cc1)CC2)c1ccc(C(=O)O)cc1,0.4,> 1000,–,–,647,–,–,670,> 1000,> 1000,2.2,> 1000,> 1000
C[C@H](NC(=O)c1cc(F)cc2c1N(Cc1ccc(C(F)(F)F)cc1)CC2)c1ccc(C(=O)O)cc1,0.37,> 1000,–,–,> 1000,–,–,> 1000,> 1000,> 1000,2.1,> 1000,> 1000
C[C@H](NC(=O)c1cccc2c1N(Cc1ccc(-c3ccccc3)cc1)CC2)c1ccc(C(=O)O)cc1,0.28,> 1000,–,–,139,–,–,57,> 1000,> 1000,1.3,> 1000,> 1000
C[C@H](NC(=O)c1cccc2c1N(Cc1cccnc1)CC2)c1ccc(C(=O)O)cc1,76,> 1000,–,–,> 127,–,–,> 50,> 1000,> 1000,258,> 1000,> 1000
C[C@H](NC(=O)c1cccc2c1N(Cc1ccc(C(F)(F)F)cc1)CC2)c1ccc(-c2nn[nH]n2)cc1,–,> 1000,–,–,> 1000,–,–,> 1000,> 1000,> 1000,–,> 1000,> 1000
C[C@H](NC(=O)c1cccc2c1N(Cc1ccc(C(F)(F)F)cc1)CC2)c1ccc(-c2nnn[nH]2)cc1,1,–,–,2.6,–,54,28,–,–,–,3.5,–,–
C[C@H](NC(=O)c1cccc2c1N(Cc1ccc(Cl)cc1)CC2)c1ccc(C(=O)O)cc1,0.44,> 1000,–,4.7,> 1000,102,9,> 1000,> 1000,> 1000,0.92,> 1000,> 1000
